# Only a sample is shown.
# Apaf1 activ = activators of human Apaf-1 apoptosome; Apaf-1 apoptosome caspase-3 activation, DEVD-Rh110 fluorescence; active compounds read low; activity change, negative = activation, % at 20 µM; 330,000 tested, 0.31% active; AID 489031;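 active = activity change at or below -40% at 20 µM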
# Target sequence (O14727 whole entry, looked up): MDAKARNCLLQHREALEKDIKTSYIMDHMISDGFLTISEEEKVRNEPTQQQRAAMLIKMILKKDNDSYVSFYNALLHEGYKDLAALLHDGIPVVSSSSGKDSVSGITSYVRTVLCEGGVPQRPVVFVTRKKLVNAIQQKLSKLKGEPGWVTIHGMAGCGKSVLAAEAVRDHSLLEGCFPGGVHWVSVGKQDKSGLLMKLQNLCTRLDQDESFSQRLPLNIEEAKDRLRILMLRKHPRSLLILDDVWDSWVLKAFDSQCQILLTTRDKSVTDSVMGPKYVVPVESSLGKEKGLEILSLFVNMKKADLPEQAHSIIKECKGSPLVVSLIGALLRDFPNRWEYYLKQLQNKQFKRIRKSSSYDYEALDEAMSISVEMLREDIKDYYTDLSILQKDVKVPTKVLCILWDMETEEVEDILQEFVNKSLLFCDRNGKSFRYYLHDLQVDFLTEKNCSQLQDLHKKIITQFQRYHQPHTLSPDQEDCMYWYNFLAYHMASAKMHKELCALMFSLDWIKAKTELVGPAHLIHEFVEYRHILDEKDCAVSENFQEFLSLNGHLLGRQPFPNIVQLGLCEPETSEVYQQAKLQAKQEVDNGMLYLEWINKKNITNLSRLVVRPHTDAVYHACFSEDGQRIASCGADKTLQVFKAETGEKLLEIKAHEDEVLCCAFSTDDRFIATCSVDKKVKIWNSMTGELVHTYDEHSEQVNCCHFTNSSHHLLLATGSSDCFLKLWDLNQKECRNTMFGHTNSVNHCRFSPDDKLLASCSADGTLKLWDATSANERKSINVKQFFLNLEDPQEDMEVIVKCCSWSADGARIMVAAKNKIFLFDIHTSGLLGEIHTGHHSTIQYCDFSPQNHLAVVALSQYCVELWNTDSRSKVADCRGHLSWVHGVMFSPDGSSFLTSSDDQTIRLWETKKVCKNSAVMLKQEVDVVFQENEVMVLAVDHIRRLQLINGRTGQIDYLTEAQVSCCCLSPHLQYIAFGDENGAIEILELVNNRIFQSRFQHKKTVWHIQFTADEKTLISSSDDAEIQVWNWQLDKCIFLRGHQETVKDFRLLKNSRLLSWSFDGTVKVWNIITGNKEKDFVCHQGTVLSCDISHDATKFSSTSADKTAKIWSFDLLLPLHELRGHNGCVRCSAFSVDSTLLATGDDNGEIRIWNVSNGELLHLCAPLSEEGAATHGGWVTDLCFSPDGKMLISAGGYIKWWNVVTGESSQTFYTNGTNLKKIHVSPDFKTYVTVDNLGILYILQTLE
#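 Material: reconstituted apoptosome of Apaf-1, cytochrome c, caspase-9, procaspase-3; times: 30 min preincubation, 50 min reaction, room temperature; measured by: fluorescence, 540 nm emission, 480 nm excitation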
# Rh110 act interf = counter-screen for Apaf-1 activators: fluorescence interference | shares compounds with Apaf1 activ | Rh110 fluorescence interference, quenched caspase reaction, Ex480/Em540 | fluorescence interference (activity change), % at 20 µM, hits read low | 980 tested, under 10 active | AID 504616;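 active = mean activity change at or below -40% when tested at 20 µM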
# Apaf-1 act conf2 = confirmation of human Apaf-1 activators. shares compounds with Apaf1 activ. reconstituted apoptosome caspase-3 activity, DEVD-Rh110 fluorescence; active compounds read low. 980 tested, 5% active. activity change, negative = activation, % at 20 µM;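 active = mean activity change at or below -40%, meaning activation of 40% or more, at 20 µM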
# Fluor interf act = Apaf-1 activator counter-screen fluorescence artifact | shares compounds with Apaf1 activ | fluorescence interference counterscreen, Apaf-1 activator assay | EC50, µM | 55 tested, under 10 active; call rule not given here
# * = called active by the depositor; nt = no result shown.
SMILES,Apaf1 activ,Rh110 act interf,Apaf-1 act conf2,others
CCOC(=O)C1=NNC2C(=O)N(C3CCCCC3)C(=O)C12 (stereo not drawn),-79.4*,-6.5,6.9,
Fc1cccc(Cl)c1CNc1ccc(N2CCCC2)cc1,47.8,nt,nt,
COc1cccc(NC(=O)C2CCCO2)c1 (stereo not drawn),-114.4*,9.7,13.3,
O=C(NCc1ccc2c(c1)OCO2)c1ccc2snnc2c1,-181.2*,-0.6,9.8,
COC(=O)CCC(=O)OC1(C)C(=O)C2=CN(CC(C)C)C(c3ccc(OC)cc3)=CC2=C(Br)C1=O (stereo not drawn),52.0,nt,nt,
Cc1ccc(S(=O)(=O)NC(=O)Nc2ccc(N(C)C)cc2)cc1,57.0,nt,nt,
CCc1ccc(S(=O)(=O)/N=C2\C=C(Nc3ccc(C(=O)O)cc3)C(=O)c3ccccc32)cc1,96.4,nt,nt,
CC(C)(C)CC(C)(C)c1ccc(OCCOCC[N+](C)(C)Cc2ccccc2)cc1,81.7,nt,nt,
O=C(Cc1cccc(C(F)(F)F)c1)OCC(=O)N1CCN(S(=O)(=O)c2ccc(Cl)cc2)CC1,51.1,nt,nt,
COCC(=O)O[C@]1(CCN(C)CCCc2nc3ccccc3[nH]2)CCc2cc(F)ccc2[C@@H]1C(C)C,54.3,nt,nt,
N#CCCn1cc(C(CC(=O)c2ccc(Br)cc2)C(=O)O)c2ccccc21 (stereo not drawn),-67.4*,9.8,-48.4*,Fluor interf act=>100
O=C(N/N=C/c1cc(Cl)cc([N+](=O)[O-])c1O)NC12CC3CC(CC(C3)C1)C2,-55.6*,-4.5,-121.2*,Fluor interf act=>100
CCc1ccc(NC(=O)[C@H](Cc2c[nH]c3ccccc23)NC(=O)[C@@H]2Cc3ccccc3CN2)cc1,41.1,nt,nt,
C#CCOCCOCCOCCNc1nc(N2CCN(C(=O)[C@H](Cc3ccc(O)cc3)n3cc([C@@H](N)C(C)CC)nn3)CC2)nc(N2CCN(C(=O)[C@H](Cc3cc4ccccc4[nH]3)n3cc([C@@H](N)CC(C)C)nn3)CC2)n1 (stereo partly drawn),47.2,nt,nt,
CC(C)c1ccccc1OCC(=O)N(C)CC(=O)Nc1ccc(F)cc1,-504.5*,-1.9,8.8,
OCCN1CCN(CCCN2c3ccccc3Sc3ccc(Cl)cc32)CC1,45.7,nt,nt,
Nc1cc(N2CCCC2)c(Cl)cc1[N+](=O)[O-],42.6,nt,nt,
NC1(C#Cc2ccc3oc(=O)c(-n4cc(-c5ccsc5)nn4)cc3c2)CCCCC1,47.7,nt,nt,
CCNC(=S)Nc1cccc(NC(=O)c2ccccc2O)c1,-206.5*,-3.3,14.8,
COc1ccc(NC(=O)CSc2nc3c(c(-c4cccs4)c2C#N)CN(C)CC3)cc1OC,66.9,nt,nt,
Cc1ccc(NC2=C(NCCO)C(=O)c3ccccc3C2=O)cc1,78.1,nt,nt,
CN1CCN(S(=O)(=O)c2ccc(SCCOc3ccc(Cl)cc3)nc2)CC1,50.7,nt,nt,
C=CCN1C=C2C(=O)C(C)(OC(=O)CCC(=O)OC)C(=O)C=C2C=C1C1CC1 (stereo not drawn),43.0,nt,nt,
COc1ccc(C2c3sc(=O)[nH]c3SC3C(=O)N(c4ccccc4)C(=O)C32)cc1 (stereo not drawn),-177.8*,3.8,9.8,
O=C1C=C(N2CCOCC2)c2ccccc2C1=O,98.2,nt,nt,
SMILES,Apaf1 activ,Rh110 act interf,Apaf-1 act conf2,others
CC1CC(C)(C)CC2(C1)NC(=O)N(CC(=O)Nc1ccc3[nH]c(=O)[nH]c3c1)C2=O (stereo not drawn),44.3,nt,nt,
CCOc1ccc(C(=O)C(C)=O)c(OCC)c1,-43.8*,1.0,10.0,
C=CCNC(=O)CN(c1cccc(Br)c1)S(C)(=O)=O,-55.6*,2.1,7.4,
C#CCOCCOCCOCCNc1nc(N2CCN(C(=O)CCCCCCCCCCNC(=O)[C@H]([C@@H](C)CC)n3cc(CCCCCN)nn3)CC2)nc(N2CCN(C(=O)CCCCCCCCCCNC(=O)[C@H]([C@@H](C)CC)n3cc(CCCCN=C(N)N)nn3)CC2)n1,71.5,nt,nt,
O=C1NCCCC2c3cc(O)c4ccccc4c3OC12N1CCCCC1 (stereo not drawn),93.0,nt,nt,
CCOc1ccc(-n2c(SCc3ccc([N+](=O)[O-])cc3)nnc2-c2ccc(OC)cc2)cc1,-303.7*,-4.2,17.9,
Cc1ccc(N/N=C2\CC(=O)c3ccccc32)cc1Cl,76.5,nt,nt,
Cc1ccc(S(=O)(=O)/N=C2\C=C(Nc3cccc(C(=O)O)c3)C(=O)c3ccccc32)cc1,93.6,nt,nt,
Cc1ccc(SC2=C(Sc3ccc(C)cc3)C(=O)c3ccccc3C2=O)cc1,64.3,nt,nt,
COc1ccc(C(=O)Nc2ccc(/C(C)=N/NC(=O)c3ccccc3O)cc2)cc1OC,-176.0*,-0.5,10.4,
CCOc1ccc2nc(NC3=NC(c4ccc(OC)cc4)CC(=O)N3)nc(C)c2c1 (stereo not drawn),78.5,nt,nt,
O=C(N/N=C1\C/C(=N\NC(=O)c2ccncc2)c2ccccc21)c1ccncc1,93.4,nt,nt,
O=C(Nc1cccc2cccnc12)c1cccc([N+](=O)[O-])c1,-342.3*,10.0,17.1,
Cc1ccc2nc(N(CCCN(C)C)C(=O)c3ccc(S(=O)(=O)N4CCc5ccccc5C4)cc3)sc2c1,53.0,nt,nt,
Cc1ccccc1NC(=O)NC1CCCCCCC1,-63.2*,4.3,6.4,
CCOC(=O)N1CCC(N2Cc3cccc(C(=O)Nc4ccccc4OC)c3C2=O)CC1,-44.2*,1.8,8.8,
N#Cc1nc(-c2ccc(OCc3ccc(Cl)cc3)cc2)oc1N1CCC(C(N)=O)CC1,-82.1*,2.0,-96.4*,Fluor interf act=>100
CCCCCCSc1ccc(-c2nc3cnccn3c2NCCCC)cc1,55.9,nt,nt,
COc1ccccc1C(C)NC(=O)C1CCN(S(=O)(=O)c2cccs2)CC1 (stereo not drawn),-53.4*,13.4,14.2,
O=C(NCCc1ccccc1)c1ccc2nc(-c3ccco3)c(-c3ccco3)nc2c1,45.8,nt,nt,
C#CCOCCOCCOCCNc1nc(N2CCN(C(=O)Cn3cc(CCCCN)nn3)CC2)nc(N2CCN(C(=O)[C@H](CCCCN)n3cc(CCCC)nn3)CC2)n1,41.4,nt,nt,
CNC[C@@H]1Oc2ccc(NC(=O)Nc3cccc4ccccc34)cc2C(=O)N([C@@H](C)CO)C[C@@H]1C,57.2,nt,nt,
CCCCN(CCCC)C(=S)N/N=C/c1c(C)[nH]n(-c2ccccc2)c1=O,57.3,nt,nt,
NC(=O)CSc1nc2scc(-c3ccc(Cl)cc3)c2c(=O)n1Cc1ccccc1,46.9,nt,nt,
Cc1cccc(-c2cc3c(nn2)-c2ccccc2C3=O)c1,91.1,nt,nt,
SMILES,Apaf1 activ,Rh110 act interf,Apaf-1 act conf2,others
CC1=NN(c2ccc(N)cc2)C(=O)C1,53.4,nt,nt,
Cc1ccc(CNc2ccc(O)cc2)cc1,93.6,nt,nt,
CCC(COC)Oc1cc(NCc2ccccc2)c2ncn(C(C)C)c2c1 (stereo not drawn),97.2,nt,nt,
COc1cc(/C=C2\SC(=O)N(c3cccc(Cl)c3)C2=O)cc([N+](=O)[O-])c1O,-141.9*,3.0,-132.4*,Fluor interf act=>100
C#CCOCCOCCOCCNc1nc(N2CCN(C(=O)CCCCCCCCCCNC(=O)[C@H](CCCCN)n3cc(C)nn3)CC2)nc(N2CCN(C(=O)CCCCCCCCCCNC(=O)[C@@H]([C@H](C)CC)n3cc(CCCCCN)nn3)CC2)n1,81.5,nt,nt,
C#CCOCCOCCOCCNc1nc(N2CCN(C(=O)[C@H]([C@@H](C)CC)n3cc([C@@H](N)CC(C)C)nn3)CC2)nc(N2CCN(C(=O)[C@H](Cc3cc4ccccc4[nH]3)n3cc([C@@H](N)CC(C)C)nn3)CC2)n1,57.7,nt,nt,
COc1ccc(-c2sc3cc4c(cc3c2-c2ccc(OCCN3CCCCC3)cc2)OCO4)cc1,59.4,nt,nt,
CC(=O)N(C1=C(N)C(=O)c2ccccc2C1=O)c1ccccc1,67.4,nt,nt,
N[C@@H](Cc1cc(I)c(Oc2ccc(O)c(I)c2)c(I)c1)C(=O)O,4.0,nt,nt,
CSc1ncccc1C(=O)NCCc1ccc(Cl)cc1,-99.1*,-2.1,9.3,
